Here are results for eight substances from paper PMC6936558 (Proceedings of the National Academy of Sciences of the …, 2019).

Assay [1] concerns the target SpyCatcher003-555. The experiment in a line: FRET or BRET. (In BRET a luciferase serves as donor, and the signal depends on an acceptor being close.)
Assay [2] deals with SpyCatcher003-sfGFP. The assay can be described thus: Comparison of stages of SpyTag development. Conditions: 10 nM each, 10 min, SPG buffer pH 7.0 + 0.2% BSA, 25 °C; n = 3. In kind it is biochemical.
The test system of assay [3] is SpyCatcher002-555. The assay can be described thus: Stopped-flow FRET kinetics. In kind it is binding, Streptococcus pyogenes. Conditions: PBS pH 7.4, 25 °C; mean ± 1 SD, n = 4. The gist of the method: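 Stopped-flow fluorescence with 1:1 mixing at 25 °C in PBS pH 7.4, excitation 480 nm, emission through a 515-nm long-pass filter. The SpyTag variant-mClover3 was at 100 nM final against pseudo-first-order SpyCatcher variant-555 at 400 to 1,000 nM. kon came from a linear fit of the first-phase kobs against SpyCatcher variant concentration.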

The subject of assay [4] is SpyCatcher002-sfGFP. As to conditions: cited from earlier work.
The test system of assay [5] is SpyCatcher003. The experiment in a line: Isothermal titration calorimetry. Conditions: PBS pH 7.4, 25 °C. In kind it is binding, Streptococcus pyogenes. On the technique in general: In ITC the heat of successive injections is recorded.
Assay [6] deals with SpyCatcher002-555. The experiment in a line: FRET or BRET.
Assay [7] concerns the target SpyCatcher003-sfGFP. The experiment in a line: covalent reaction.
Assay [8] addresses SpyCatcher003. The assay can be described thus: covalent reaction followed by SDS/PAGE with Coomassie staining.
The target in assay [9] is SpyCatcher003. The experiment in a line: SPR.

One may read the kon as the second-order rate constant of association. A lower kon goes with slow association. The term Kd denotes the concentration at which binding is half-saturated. One may read the koff as the rate constant with which the complex falls apart. Read a high koff as a short-lived complex.

Where “and” joins values, the source holds several entries; their conditions need not be identical. Equal entries are not always repeated.

Consider SpyTag003 DA-mClover3 (peptide), for which, in assay [1], the dissociation rate constant, first phase of the chase (90% of signal change) stood at 0.009 s⁻¹; the dissociation rate constant, second phase of the chase (10% of signal change) came out at 0.002 s⁻¹; the estimated Kd of one version of the complex (dissociation rate constant / kon) was 0.003 µM and 0.013 µM; the kobs2 (second phase) was 0.08 s⁻¹. In assay [1], this substance yielded a kobs3 (third phase) of 0.004 s⁻¹ and a kon of 680000 M⁻¹ s⁻¹.
As for VPHIVMVDAYKRYK [SpyTag002 T112H], the “effect of Tag mutation on reaction rate” value in [2] is recorded as “enhanced reaction rate”.
In the case of VPTIVMVDAYKRYK [SpyTag002], the “association rate constant (kon)” value in assay [3] is 4.2 ± 0.5 × 10^5 M^−1 s^−1. Moreover, the “improvement of rate of reaction over SpyTag/SpyCatcher” value in [4] (by phage display selection, SpyTag002 and SpyCatcher002) is recorded as over 12 fold. In addition, in assay [4] (previously shown), the “second-order rate constant, SpyTag002/SpyCatcher002” value is 20000 M⁻¹ s⁻¹.
Consider RGVPHIVMVAAYKRYK [SpyTag003 DA-MBP], for which the “affinity by ITC” value in assay [5] is on record as “too tight to measure by ITC”.
For the substance SpyTag002-mClover3 (peptide), in assay [6], the kon was 420000 M⁻¹ s⁻¹.
With “SpyTag003-maltose binding protein (MBP) (peptide)”, the percent completion of the covalent reaction (10 nM each, 15 min) in [7] is over 90%. In [8], this substance displayed a percent completion of the covalent reaction (SpyCatcher003 in excess) of over 99% and a percent completion of the covalent reaction (SpyTag003 in excess) of over 99%.
As for SpyTag003 DA-MBP (peptide), the Kd in assay [9] came to 0.021 µM.
In assay [1], SpyTag003-mClover3 (peptide) registered a decrease in donor (mClover3) peak fluorescence intensity of 35%; a kobs1 (first phase, 500 nM SpyCatcher003-555) of 0.54 s⁻¹; a kobs2 (second phase, 500 nM SpyCatcher003-555) of 0.016 s⁻¹; a kobs3 (third phase, 500 nM SpyCatcher003-555) of 0.004 s⁻¹. In [1], the koff stood at 0.26 s⁻¹ and the on-rate (kon) was found to be 620000 M⁻¹ s⁻¹.
